Only some compounds are listed: those with a hit (about 2.8% of all), similar ones and a draw of the others.
NPY Y2 blocker = blocks the human neuropeptide Y Y2 receptor | actives 0.99% (n = 140,000) | AID 793 | NPY-Y2 expressing cells, antagonist mode | inhibition, % at 2.7 µM; in the data active = inhibition above about 17%;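 also: 0% = vehicle with agonist challenge and 100% = reference antagonist with challenge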
NPY-Y1 PAM-ag = potentiators or agonists of human neuropeptide Y receptor Y1 | NPY-Y1 expressing cells, potentiator/agonist activation | P25929 | activation, % at 3.6 µM | actives 0.37% (n = 220,000); in the data active = activation above about 33%, passing the limit was not always enough;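 also: cells stimulated with NPY at EC10 then isoproterenol at EC100; 0% = low agonist plus stimulus and 100% = saturating agonist plus stimulus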
Target sequence (P25929 whole entry, looked up): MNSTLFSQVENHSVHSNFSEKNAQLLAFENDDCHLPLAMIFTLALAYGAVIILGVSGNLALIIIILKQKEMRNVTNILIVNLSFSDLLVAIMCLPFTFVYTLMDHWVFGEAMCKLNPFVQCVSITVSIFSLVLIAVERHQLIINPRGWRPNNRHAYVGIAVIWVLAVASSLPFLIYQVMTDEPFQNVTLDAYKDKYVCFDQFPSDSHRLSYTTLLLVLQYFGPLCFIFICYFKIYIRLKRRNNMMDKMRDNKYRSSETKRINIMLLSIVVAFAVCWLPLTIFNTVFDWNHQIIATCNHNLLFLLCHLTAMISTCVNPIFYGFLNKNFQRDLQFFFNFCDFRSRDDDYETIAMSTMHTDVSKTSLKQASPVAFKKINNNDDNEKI
EP2 antag = EP2 receptor (human) inhibition; P43116; C6 glioma cells expressing human EP2, cAMP TR-FRET; cells stimulated with saturating PGE2; inhibition, % at 25 µM; actives 0.52% (n = 260,000);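 active = percent inhibition above 40 after rounding to a whole number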;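 also: rat C6 glioma host cells with rolipram phosphodiesterase inhibitor present; the protocol text gives 20 µM as final concentration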
EP2 mod = modulates human prostaglandin E2 receptor EP2 signaling. P43116. EP2-expressing cells, cAMP HTRF FRET, PGE2 co-stimulation. induction, % at 25 µM. actives 0.83% (n = 260,000). AID 940;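 active = compounds whose cAMP rise, as percent of the full-agonist control response, exceeds 60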;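 also: rat C6 glioma line stably carrying human EP2 under a CMV promoter; the protocol text gives 20 µM as final concentration; 100% = response of wells given 1 µM PGE2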
NPY Y1 blocker = NPY-Y1 (human) receptor antagonism | inhibition, % at 3.6 µM | P25929 | HEK293-CNG Y1 cells, membrane potential fluorescence; NPY at EC95, then isoproterenol | actives 1% (n = 200,000) | AID 1040;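 active = inhibition above the campaign mean inhibition of all tested compounds plus 3 SD, cut at about 20% in these data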;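 also: 0% = DMSO wells given NPY plus isoproterenol and 100% = isoproterenol alone without NPY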
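Material: Y1- and CNG-channel-expressing HEK293 cells / Probe or stimulus: NPY 25 nM then isoproterenol 1 µM plus Ro 20-1724 25 µM / Doses: 3.6 µM single dose, DMSO 0.4% / Schedule: compound incubation 1 h at room temperature, readout 45 min post-stimulation / Signal: membrane potential fluorescence / Benchmarks: isoproterenol-only wells as full block versus NPY-plus-isoproterenol wells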
NPY-Y2 PAM-ag = human NPY-Y2 potentiation or agonism, primary screen | AID 1359 | P49146 | actives 0.45% (n = 220,000) | cells expressing NPY-Y2, potentiator/agonist read-out | activation, % at 3.6 µM; in the data active = activation above about 27%;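 also: cells stimulated with NPY near EC25 plus isoproterenol at EC100; 0% = vehicle plus submaximal agonist and 100% = vehicle plus saturating agonist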
* marks the source's active call; other numbers are inactive results; · = no result shown.

SMILES	NPY Y2 blocker	NPY-Y1 PAM-ag	EP2 antag	EP2 mod	NPY Y1 blocker	NPY-Y2 PAM-ag
C=CCOc1c(CN2C3CCC2CC(O)(c2ccc(OC)cc2)C3)cccc1OC (stereo unspecified)	·	·	0	-20	·	·
CC[n+]1c(/C=C/N(C)c2ccccc2)sc2ccc(Cl)cc21	5	4	5	-27	5	-13
Cn1ccnc1C1(O)CC2CCC(C1)N2CC(=O)Nc1ccc2c(c1)CCC2 (stereo unspecified)	·	·	·	-2	·	·
Cc1ccc2[nH]c(C)c(CC(=O)N(C)CCN(C)C)c2c1	·	·	9	-13	·	·
O=S(=O)(O)/C(=C\c1ccccc1)c1ccccc1 (tested in a mixture with another compound)	·	·	46*	26	·	·
C=Cn1cc(CN(CCc2ccccc2)Cc2cccs2)c(C)n1	·	·	2	69*	·	·
Cc1ccc(C2(c3ccc(C)c(O)c3C)CCN(C)CC2)c(C)c1O	·	·	112*	-45	·	·
COc1ccc(C(=O)O[C@@H]2CC[C@@]3(C)[C@@H]4CC[C@@H]5[C@@]6(O)C[C@@H](O)[C@@]7(O)[C@@H](CN8C[C@H](C)CC[C@H]8[C@]7(C)O)[C@]6(O)C[C@@]53O[C@@]42O)cc1OC	·	·	45*	4	·	·
CC(C)OCCCNC(=O)c1c(N)n(CC2CCCO2)c2nc3ccccc3nc12 (stereo unspecified)	23*	5	14	·	25*	0
COc1cc2c(cc1OC)[C@@]13CCN4C=C5CCO[C@H]6CC(=O)N2[C@H]1[C@H]6[C@H]5C[C@H]43	·	·	53*	-9	·	·
NC(=O)c1cc([N+](=O)[O-])cc([N+](=O)[O-])c1	·	·	12	-16	·	·
Cc1ccc2scc(CC(=O)N(C)CCN(C)C)c2c1	·	·	5	-71	·	·
C[C@@H]1CC[C@@]2(NC1)O[C@H]1C[C@H]3C4CC=C5C[C@@H](O)CC[C@]5(C)C4CC[C@]3(C)C1[C@@H]2C (stereo partly specified)	·	·	11	4	·	·
CCC1=C(C[C@H]2NCCc3cc(OC)c(OC)cc32)C[C@H]2c3ccccc3CCN2C1	·	·	52*	21	·	·
Cc1nc(-c2ccccc2)c(CC(=O)N(C)CCN(C)C)s1	·	·	9	-20	·	·
CCOC(=O)C(C)Oc1cc(C)cc2oc(=O)c3c(c12)CCCC3 (stereo unspecified)	10	-16	3	57	7	-18
O=C(O)C[SH+]CC(=O)O.O=C(O)C[SH+]CC(=O)O.[Cu]	·	·	44*	17	·	·
CCCCCCCCCCCCCCCC[n+]1ccccc1	·	·	69*	-44	·	·
Cc1ccc(OP(=O)(Oc2ccc(C)cc2)N2C=Cc3ccccc3[C@H]2C#N)cc1	·	·	42*	36	·	·
O=c1[nH]c(CN2CCN3CCCCC3C2)nc2ccccc12 (stereo unspecified)	·	·	13	-4	·	·
c1cc2c(c(NC3=NCCN3)c1)CCCC2	·	·	43*	-12	·	·
NC(=O)c1c([N+](=O)[O-])no[n+]1[O-]	·	·	119*	-102	·	·
CC[n+]1c(/C=C/C=C/c2ccc(N(C)C)cc2)sc2ccccc21	·	-9	115*	-155	·	19
O=C(CN1C2CCC1CC(O)(c1ccco1)C2)Nc1ccccc1F (stereo unspecified)	·	·	·	-24	·	·
O=C1NC(=O)N(c2ccccc2)C(=O)/C1=C/c1ccc(Sc2ccccc2)o1	2	2	41*	-3	-2	-11
CCCSc1ncc(CN2C3CCC2CC(O)(c2nccn2C)C3)cn1 (stereo unspecified)	·	·	2	5	·	·
CCCCn1c(N)c(C(=O)NCc2cccs2)c2nc3ccccc3nc21	0	-23	2	62*	2	1
C[As+](C)(c1ccc(Br)c([N+](=O)[O-])c1)c1ccc(Br)c([N+](=O)[O-])c1.O=[N+]([O-])O	·	·	44*	20	·	·

Bioassay records: PubChem, several laboratories
